According to ChEMBL document CHEMBL1671746, “TelA contributes to the innate resistance of Listeria monocytogenes to nisin and other cell wall-acting antibiotics” (2010):
Values after ≈ are worked out from the molar mass of the structure shown. Bridge positions count the residues as written; N and C are the ends. Square brackets hold non-standard residues; d marks the D form. Peptide text beside a SMILES is read from it. * marks the point of attachment. Ileψ(thiazoline)Cys = CC[C@H](C)[C@H](N)C1=N[C@H](C(=O)*)CS1; dOrn = NCCC[C@@H](N)C(=O)O

Assays:
Type in all cases: functional
Listeria monocytogenes [1] = test: Antibacterial activity against 10^7 CFU/ml telA-deficient Listeria monocytogenes EGD-e Serovar 1/2a at 10 ug after 16 hrs by disk diffusion assay; details: read-out: IZ
Method in brief: (§1)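 Stationary-phase (16 h) cultures were diluted to 10^7 CFU/ml and swabbed onto TSA-YE. 6-mm disks carrying a single antibiotic were laid on the agar. Zones of inhibition were measured after overnight (16 h) growth.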

Listeria monocytogenes [2] = test: Antibacterial activity against 10^5 CFU/ml telA-deficient Listeria monocytogenes EGD-e Serovar 1/2a after 16 hrs by two fold serial dilution method
Method in brief: (§2)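 Broth microdilution in TSB-YE: 2-fold serial dilutions of antimicrobial mixed 1:1 with target cells at 10^5 CFU/ml. Incubated 20 h for HPLC-purified nisin A, 16 h for other antimicrobials. MIC is the lowest concentration giving no visible growth. For nisin and gallidermin, the μg/ml value is converted from a μM value.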

Listeria monocytogenes [3] = test: Antibacterial activity against 10^5 CFU/ml wild-type Listeria monocytogenes EGD-e Serovar 1/2a after 16 hrs by two fold serial dilution method; method in brief: as §2
Listeria monocytogenes [4] = test: Ratio of MIC wild-type Listeria monocytogenes EGD-e Serovar 1/2a to MIC for telA-deficient Listeria monocytogenes EGD-e Serovar 1/2a
Method in brief: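 Both MICs come from the TSB-YE 2-fold broth microdilution (10^5 CFU/ml; 20 h for purified nisin A, 16 h for others). The ratio compares the parent EGDe MIC with the ΔtelA MIC.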

Listeria monocytogenes [5] = test: Antibacterial activity against 10^7 CFU/ml wild-type Listeria monocytogenes EGD-e Serovar 1/2a […] after 16 hrs by disk diffusion assay; details: read-out: IZ; method in brief: as §1
Listeria monocytogenes [6] = test: Antibacterial activity against 10^7 CFU/ml wild-type Listeria monocytogenes EGD-e Serovar 1/2a at 30 ug after 16 hrs by disk diffusion assay; details: read-out: IZ; method in brief: as §1
Listeria monocytogenes [7] = test: Antibacterial activity against 10^7 CFU/ml telA-deficient Listeria monocytogenes EGD-e Serovar 1/2a at 30 ug after 16 hrs by disk diffusion assay; details: read-out: IZ; method in brief: as §1
Listeria monocytogenes [8] = test: Antibacterial activity against 10^7 CFU/ml wild-type Listeria monocytogenes EGD-e Serovar 1/2a at 1 ug after 16 hrs by disk diffusion assay; details: read-out: IZ
Method in brief: (§3)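 Stationary-phase (16 h) cultures diluted to 10^7 CFU/ml and swabbed onto TSA-YE agar. Six-millimetre disks infused with antibiotic placed on plates. Inhibition zones measured after overnight (16 h) growth. Strains grown at 37°C in tryptic soy broth with yeast extract.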

Listeria monocytogenes [9] = test: Antibacterial activity against 10^7 CFU/ml telA-deficient Listeria monocytogenes EGD-e Serovar 1/2a […] after 16 hrs by disk diffusion assay; details: read-out: IZ; method in brief: as §3
Listeria monocytogenes [10] = test: Antibacterial activity against 10^7 CFU/ml telA-deficient Listeria monocytogenes EGD-e Serovar 1/2a at 5 ug after 16 hrs by disk diffusion assay; details: read-out: IZ; method in brief: as §1
Listeria monocytogenes [11] = test: Antibacterial activity against 10^7 CFU/ml wild-type Listeria monocytogenes EGD-e Serovar 1/2a at 5 ug after 16 hrs by disk diffusion assay; details: read-out: IZ; method in brief: as §1

Row | SMILES | MIC (Listeria monocytogenes [2]) | MIC (Listeria monocytogenes [3]) | fold change (FC) (Listeria monocytogenes [4]) | zone of inhibition at 30 µg/disc (Listeria monocytogenes [6]) | zone of inhibition at 30 µg/disc (Listeria monocytogenes [7]) | also measured
1 | CC[C@H](C)[C@H](N)C1=N[C@H](C(=O)N[C@@H](CC(C)C)C(=O)N[C@H](CCC(=O)O)C(=O)N[C@H](C(=O)N[C@H]2CCCCNC(=O)[C@H](CC(N)=O)NC(=O)[C@@H](CC(=O)O)NC(=O)[C@H](Cc3cnc[nH]3)NC(=O)[C@@H](Cc3ccccc3)NC(=O)[C@H]([C@@H](C)CC)NC(=O)[C@@H](CCCN)NC2=O)[C@@H](C)CC)CS1 [BACITRACIN] ({Ileψ(thiazoline)Cys}-L[dE]IK[dOrn]I[dF]H[dD]N; lactam 4-C) | 128 µg/mL (≈ 90 µM) | 256 µg/mL (≈ 180 µM) | 2 | – | – | zone of inhibition at 10 µg/disc (Listeria monocytogenes [1]): 15.1 mm; zone of inhibition at 10 µg/disc (Listeria monocytogenes [5]): 12.5 mm
2 | CO/N=C(\C(=O)N[C@@H]1C(=O)N2C(C(=O)O)=C(COC(N)=O)CS[C@H]12)c1ccco1 [CEFUROXIME] | 1.44 µg/mL (≈ 3.39 µM) | 2.87 µg/mL (≈ 6.76 µM) | 2 | 21.1 mm | 24.4 mm | –
3 | CO/N=C(\C(=O)N[C@@H]1C(=O)N2C(C(=O)O)=C(COC(C)=O)CS[C@H]12)c1csc(N)n1 [CEFOTAXIME] | 1 µg/mL (≈ 2.2 µM) | 2 µg/mL (≈ 4.39 µM) | 2 | 21.3 mm | 23.7 mm | –
4 | Cc1onc(-c2ccccc2)c1C(=O)N[C@@H]1C(=O)N2[C@@H]1SC(C)(C)[C@@H]2C(=O)O [OXACILLIN] | – | – | – | – | – | zone of inhibition at 1 µg/disc (Listeria monocytogenes [8]): 10.7 mm; zone of inhibition at 1 µg/disc (Listeria monocytogenes [9]): 12.3 mm
5 | COc1cccc(OC)c1C(=O)N[C@@H]1C(=O)N2[C@@H]1SC(C)(C)[C@@H]2C(=O)O [METHICILLIN] | – | – | – | – | – | zone of inhibition at 5 µg/disc (Listeria monocytogenes [10]): 26.7 mm; zone of inhibition at 5 µg/disc (Listeria monocytogenes [11]): 25.6 mm
6 | C/C=C(/NC(=O)[C@H](CCCCN)NC(=O)[C@H](C)NC(=O)[C@H]1CS[C@@H](C)[C@@H](NC(=O)[C@H]2CSC[C@@H](NC(=O)[C@H](C)NC(=O)[C@@H](N)[C@@H](C)CC)C(=O)N[C@@H](CCCCN)C(=O)N[C@@H](Cc3ccccc3)C(=O)N[C@@H](CC(C)C)C(=O)N2)C(=O)N2CCC[C@H]2C(=O)NCC(=O)N1)C(=O)NCC(=O)N[C@@H]1CSC[C@H]2NC(=O)[C@H](Cc3ccc(O)cc3)NC(=O)[C@@H](CS/C=C/NC2=O)NC(=O)[C@H](CC(N)=O)NC(=O)[C@H](Cc2ccccc2)NC1=O [GALLIDERMIN] | 0.246 µg/mL (≈ 0.114 µM) | 1.97 µg/mL (≈ 0.91 µM) | 8 | – | – | –
